# Measured values from ChEMBL document CHEMBL4765486, “Novel Nonsecosteroidal Vitamin D Receptor Modulator Combined with Gemcitabine Enhances Pancreatic Cancer Therapy through Remodeling of the Tumor Microenvironment” (J Med Chem, 2021).
# The source made the active and inactive calls. Unless noted, the calls are words filed in the database; no cut-off is given here.
# Key:
# DSL-6A/C1 [1] = conditions: Rattus norvegicus, dose 100.0 mg/kg, time 12.0 day
# LTC-14 [2] = assay: Inhibition of rat LTC-14 cells interaction with DSL-6A/C1 cells in conditioned media assessed as inhibition of PDGF-A protein expression at 0.5 uM measured after 24 hrs by Western blot analysis; type: functional, cell-based
# In short: (§1)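 LTC-14 cells were treated for 24 h with DSL-6A/C1 conditioned medium plus compound (0.5 μM). Proteins were separated on 10% SDS-PAGE, transferred to PVDF and probed with rabbit anti-PDGF-A or anti-POSTN, with β-actin as loading reference.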
# DSL-6A/C1 [3] = assay: Antiproliferative activity against rat DSL-6A/C1 cells assessed as reduction in cell viability at 0.5 uM treated with conditioned media of LTC-14 cells for 24 hrs by MTT assay; type: functional, cell-based
# In short: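 Rat pancreatic cancer DSL-6A/C1 cells were cultured in supernatant from LTC-14 PSCs (PSC-CM) with compound added at 0.5 μM for 24 h. Viability was then read by MTT: 4 h incubation with MTT (5 mg/mL stock), absorbance at 570 nm. Run in triplicate, compared with PSC-CM alone.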
# LTC-14 [4] = assay: Inhibition of rat LTC-14 cells activation assessed as inhibition of PDGFA mRNA expression at 0.5 uM treated under conditioned media of DSL-6A/C1 cells for 24 hrs by q-PCR analysis; type: functional, cell-based
# In short: (§2)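 LTC-14 PSCs were exposed for 24 h to conditioned medium from rat DSL-6A/C1 cancer cells containing compound at 0.5 μM. Pdgfa, Pdgfb, Fgf2, Hgf and Periodin mRNA were quantified by RT-qPCR. Three repeats, mean ± SD versus CM alone.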
# Vitamin D3 receptor = target: T1, Vitamin D3 receptor (Homo sapiens, UniProt P11473); assay: Binding affinity to VDR (unknown origin) by fluorescence polarization assay
# T1 sequence (P11473 whole entry): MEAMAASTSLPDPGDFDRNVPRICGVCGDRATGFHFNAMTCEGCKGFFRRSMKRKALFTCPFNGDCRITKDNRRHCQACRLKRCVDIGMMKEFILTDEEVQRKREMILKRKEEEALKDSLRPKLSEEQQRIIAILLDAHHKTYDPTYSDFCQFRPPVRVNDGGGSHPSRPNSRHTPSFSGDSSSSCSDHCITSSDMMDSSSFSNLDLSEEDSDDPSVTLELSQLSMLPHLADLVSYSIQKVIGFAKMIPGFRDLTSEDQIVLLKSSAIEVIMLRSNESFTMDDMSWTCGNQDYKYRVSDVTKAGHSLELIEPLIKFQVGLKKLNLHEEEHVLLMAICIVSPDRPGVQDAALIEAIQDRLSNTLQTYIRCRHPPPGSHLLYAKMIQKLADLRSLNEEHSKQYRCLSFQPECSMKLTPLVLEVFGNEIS
# In short: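 Competitive VDR binding was measured by PolarScreen fluorescence polarization, in triplicate.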
# LTC-14 [5] = assay: Inhibition of rat LTC-14 cells interaction with DSL-6A/C1 cells in conditioned media assessed as inhibition of POSTN protein expression at 0.5 uM measured after 24 hrs by Western blot analysis; type: functional, cell-based
# In short: as §1
# LTC-14 [6] = assay: Inhibition of rat LTC-14 cells activation assessed decrease in TGF-beta1 induced collagen 1 protein expression at 0.5 uM incubated for 24 hrs by Western blot analysis; type: functional, cell-based
# In short: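 LTC-14 cells were treated for 24 h with compound (0.5 μM) plus TGF-β1 (0.5 ng/mL in the text, 5 ng/mL in the methods). Lysates were run on 10% SDS-PAGE, transferred to PVDF and probed with rabbit anti-collagen I, with β-actin as reference. Bands were quantified by densitometry versus TGF-β1 alone.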
# LTC-14 [7] = assay: Inhibition of rat LTC-14 cells activation assessed decrease in TGF-beta1 induced Acta2 mRNA expression at 0.5 uM incubated for 24 hrs by q-PCR analysis; type: functional, cell-based
# In short: (§3)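 Immortalized rat PSC line LTC-14, about 1×10^5 cells per well, was grown 24 h at 37 °C in 5% CO2. Cells then received compound (0.5 μM) plus TGF-β1 for 24 h; TGF-β1 is stated as 0.5 ng/mL in the text and 5 ng/mL in the methods. Col1a1 and Acta2 mRNA were measured by RT-qPCR. Mean ± SD versus TGF-β1 alone.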
# [8] = Cytotoxicity against rat LTC-14 cells assessed as reduction in cell proliferation incubated for 24 hrs by MTT assay; type: cell-based; conditions: LTC-14, 24 h
# DSL-6A/C1 [9] = assay: Antiproliferative activity against rat DSL-6A/C1 cells assessed as reduction in cell viability at 0.5 uM incubated for 24 hrs compound treated LTC-14-CM cells by MTT assay; type: functional, cell-based
# In short: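 LTC-14 PSCs were pretreated with compound for 24 h. Their collected supernatant was used to culture DSL-6A/C1 cells, and proliferation was read by MTT: 4 h incubation with MTT (5 mg/mL stock), absorbance at 570 nm. Run in triplicate, compared with untreated PSC-CM.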
# LTC-14 [10] = assay: Inhibition of rat LTC-14 cells activation assessed as reduction in ECM deposition resulting in doxorubicin accumulation in PSC spheres pretreated with compounds followed by doxorubicin addition by laser confocal microscopy analysis; type: functional, cell-based
# In short: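 LTC-14 cells were grown in 3D culture to form PSC spheres and treated with compounds. Fluorescent doxorubicin was then added, and its penetration into the spheres was imaged by laser confocal microscopy. Three repeats, versus untreated control.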
# LTC-14 [11] = assay: Inhibition of rat LTC-14 cells activation assessed as inhibition of Hgf mRNA expression at 0.5 uM treated under conditioned media of DSL-6A/C1 cells for 24 hrs by q-PCR analysis; type: functional, cell-based
# In short: as §2
# [12] = target: T2, Vitamin D3 receptor (Homo sapiens) (UniProt P11473); assay: Binding affinity to VDR (unknown origin) at 1 uM by fluorescence polarization assay relative to calcipotriol; conditions: filed as agonist
# T2 sequence (whole entry): T1 sequence (P11473 whole entry)
# In short: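 PolarScreen VDR competitor fluorescence polarization assay with compounds at 1 μM in triplicate. Read-out used 535 nm excitation and 590 nm emission filters.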
# LTC-14 [13] = assay: Inhibition of rat LTC-14 cells activation assessed as inhibition of Fgf mRNA expression at 0.5 uM treated under conditioned media of DSL-6A/C1 cells for 24 hrs by q-PCR analysis; type: functional, cell-based
# In short: as §2
# LTC-14 [14] = assay: Inhibition of rat LTC-14 cells activation assessed as inhibition of Periodin-mRNA expression at 0.5 uM treated under conditioned media of DSL-6A/C1 cells for 24 hrs by q-PCR analysis; type: functional, cell-based
# In short: as §2
# [15] = Cytotoxicity against rat DSL-6A/C1 cells assessed as reduction in cell proliferation at 0.5 uM incubated for 24 hrs by MTT assay; type: cell-based; conditions: dsl-6a/c1, 24 h
# LTC-14 [16] = assay: Inhibition of rat LTC-14 cell activation assessed decrease in TGF-beta1 induced Colla1 mRNA expression at 0.5 uM incubated for 24 hrs by q-PCR analysis; type: functional
# In short: as §3
# Mus musculus [17] = assay: (§4) Inhibition of GFP-tagged rat LTC-14 cells activation in BALB/c nude mouse xenografted along with luciferase-tagged DSL-6A/C1-Luc cells assessed as reduction in alpha-smooth muscle actin expression in tumor at 500 ug/kg, ip administered once every 3 days for 12 days coadministered with gemcitabine at 100 mg/kg by DAPI staining based laser confocal scanning microscopy; type: functional, organism-based; conditions: dose 500.0 µg/kg, time 12.0 day
# In short: (§5)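 Tumours were taken from orthotopic co-inoculated nude mice given gemcitabine 100 mg/kg plus compound (500 μg/kg) or calcipotriol (60 μg/kg) ip for 12 days. Sections were fixed in 4% PFA, permeabilised with 0.5% Triton X-100 and blocked in 5% BSA. They were incubated with anti-α-SMA overnight at 4 °C, then an Alexa Fluor 594 secondary for 1 h at 37 °C, DAPI-counterstained and imaged by confocal microscopy.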
# DSL-6A/C1 [18] = assay: (§6) Potentiation of gemcitabine-induced antitumor activity against luciferase-tagged rat DSL-6A/C1 cells and GFP-tagged LTC-14 cells co-inoculated in orthotropic xenograft BALB/c nude mouse model of pancreatic cancer assessed as reduction in tumor volume at 500 ug/kg, ip administered once every 3 days for 12 days coadministered with gemcitabine at 100 mg/kg and measured after 3 days post last dose by IVIS optical imaging analysis; type: functional, organism-based; conditions: dose 500.0 µg/kg, time 12.0 day
# In short: (§7)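 DSL-6A/C1-luci and LTC-14-GFP cells were co-inoculated orthotopically into the pancreas of nude mice, n=5 per group. Treatment began 7 days after grafting (methods) or 14 days (text). Gemcitabine 100 mg/kg ip every 3 days, alone or with compound 500 μg/kg or calcipotriol 60 μg/kg in ethanol/polyoxyethylene castor oil/saline (1:1:18), for 12 days. Tumour growth was followed by bioluminescence imaging.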
# [19] = target: T2, Vitamin D3 receptor (Homo sapiens); assay: Agonist activity at VDR (unknown origin) expressed in HEK293 cells co-transfected with pGL4.27-SPP3-Luc and CMV-hRXRalpha and pCMX-Renilla plasmids after 24 hrs by dual luciferase reporter gene assay; type: cell-based; conditions: filed as agonist, dose 0.0001-1 µM
# In short: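 HEK293 cells in 48-well plates were transfected per well with 40 ng TK-Spp×3-LUC reporter, 20 ng pCMX-Renilla, 30 ng pENTER-CMV-hRXRα and 100 ng pCMX-VDR using Lipofectamine 2000. Compounds were added 8 h post-transfection, and dual-luciferase activity was read 24 h later. Firefly signal was normalised to Renilla. The experiment was run three times.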
# LTC-14 [20] = assay: Inhibition of rat LTC-14 cells activation assessed as inhibition of PDGFB mRNA expression at 0.5 uM treated under conditioned media of DSL-6A/C1 cells for 24 hrs by q-PCR analysis; type: functional, cell-based
# In short: as §2
# Mus musculus [21] = assay: as §4, with “60” for “500”, “mg/kg and measured after 3 days post last dose and” for “mg/kg”; type: functional, organism-based; conditions: dose 60.0 µg/kg, time 12.0 day
# In short: as §5
# DSL-6A/C1 [22] = assay: as §6, with “against” for “against luciferase-tagged”, “DSL-6A/C1-Luc” for “DSL-6A/C1”, “LTC-14-GFP” for “GFP-tagged LTC-14”, “60” for “500”; type: functional, organism-based; conditions: dose 60.0 µg/kg, time 12.0 day
# In short: as §7
smiles,measurement,setting,value
Nc1ccn([C@@H]2O[C@H](CO)[C@@H](O)C2(F)F)c(=O)n1,TGI,DSL-6A/C1 [1],inactive
CCN(CC)CCCNC(=O)c1ccc(C(CC)(CC)c2ccc(OCCC(C)(C)O)c(C)c2)n1CC,inhibition,LTC-14 [2],Active
same,Activity,DSL-6A/C1 [3],inactive
same,inhibition,LTC-14 [4],Active
same,IC50,Vitamin D3 receptor,92.5 nM
same,inhibition,LTC-14 [5],Active
same,inhibition,LTC-14 [6],Active
same,inhibition,LTC-14 [7],Active
same,IC50,[8],> 10 µM
same,Activity,DSL-6A/C1 [9],Active
same,inhibition,LTC-14 [10],Active
same,inhibition,LTC-14 [11],Active
same,RBA,[12],85%
same,inhibition,LTC-14 [13],Active
same,inhibition,LTC-14 [14],Active
same,Activity,[15],Non-Toxic
same,inhibition,LTC-14 [16],Active
same,inhibition,Mus musculus [17],Active
same,TGI,DSL-6A/C1 [18],Active
same,Activity,[19],Dose-dependent effect
same,inhibition,LTC-14 [20],Active
C=C1/C(=C/C=C2\CCC[C@]3(C)[C@@H]([C@H](C)/C=C/[C@@H](O)C4CC4)CC[C@@H]23)C[C@@H](O)C[C@@H]1O,inhibition,Mus musculus [21],Active
same,inhibition,LTC-14 [6],Active
same,inhibition,LTC-14 [7],Active
same,IC50,[8],> 10 µM
same,Activity,[15],Non-Toxic
same,inhibition,LTC-14 [16],Active
same,Activity,[19],Dose-dependent effect
same,Activity,DSL-6A/C1 [22],Active
